From ChEMBL document CHEMBL4422612, “Small Molecule Inhibitor that Stabilizes the Autoinhibited Conformation of the Oncogenic Tyrosine Phosphatase SHP2” (J Med Chem, 2019) come the findings set out here.

The target in experiment [1] is T1, Tyrosine-protein phosphatase non-receptor type 11 (Mus musculus) (UniProt P35235).
T1 sequence (whole entry): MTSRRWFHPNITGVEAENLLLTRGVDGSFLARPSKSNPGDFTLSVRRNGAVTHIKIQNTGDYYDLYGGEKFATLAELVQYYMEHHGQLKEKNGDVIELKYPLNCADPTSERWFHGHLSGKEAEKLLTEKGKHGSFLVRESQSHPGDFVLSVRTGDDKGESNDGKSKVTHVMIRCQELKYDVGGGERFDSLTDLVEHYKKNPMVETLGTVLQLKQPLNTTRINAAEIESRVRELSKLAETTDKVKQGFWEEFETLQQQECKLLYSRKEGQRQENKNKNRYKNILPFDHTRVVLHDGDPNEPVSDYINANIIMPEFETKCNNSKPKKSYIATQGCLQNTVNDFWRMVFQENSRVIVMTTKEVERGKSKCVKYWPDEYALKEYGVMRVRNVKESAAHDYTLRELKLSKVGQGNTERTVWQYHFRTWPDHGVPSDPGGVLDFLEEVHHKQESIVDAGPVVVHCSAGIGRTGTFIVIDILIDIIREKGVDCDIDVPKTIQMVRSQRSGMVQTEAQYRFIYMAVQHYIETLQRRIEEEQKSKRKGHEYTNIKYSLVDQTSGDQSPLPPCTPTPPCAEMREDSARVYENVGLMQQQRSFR
The experiment in a line: Inhibition of SHP2 in mouse Ba/F3 cells assessed as reduction in IL3-stimulated AKT phosphorylation pretreated for 4 hrs followed by IL3 stimulation and measured after 5 to 60 mins by Western blot analysis. Format: cell-based. The gist of the method:
(§1)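 Ba/F3 cells starved overnight in serum- and cytokine-free RPMI1640. Treated with 20 µM compound for 4 h, then IL-3 (2 ng/mL) for the indicated times. RIPA lysates (50 µg) immunoblotted for p-Erk, p-Akt, p-Jak2 and p-Stat5, then reprobed for total proteins. Representative of three experiments.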

The test system of experiment [2] is T2, Tyrosine-protein phosphatase non-receptor type 11 (Homo sapiens), Q06124 [E76K].
T2 sequence (whole entry): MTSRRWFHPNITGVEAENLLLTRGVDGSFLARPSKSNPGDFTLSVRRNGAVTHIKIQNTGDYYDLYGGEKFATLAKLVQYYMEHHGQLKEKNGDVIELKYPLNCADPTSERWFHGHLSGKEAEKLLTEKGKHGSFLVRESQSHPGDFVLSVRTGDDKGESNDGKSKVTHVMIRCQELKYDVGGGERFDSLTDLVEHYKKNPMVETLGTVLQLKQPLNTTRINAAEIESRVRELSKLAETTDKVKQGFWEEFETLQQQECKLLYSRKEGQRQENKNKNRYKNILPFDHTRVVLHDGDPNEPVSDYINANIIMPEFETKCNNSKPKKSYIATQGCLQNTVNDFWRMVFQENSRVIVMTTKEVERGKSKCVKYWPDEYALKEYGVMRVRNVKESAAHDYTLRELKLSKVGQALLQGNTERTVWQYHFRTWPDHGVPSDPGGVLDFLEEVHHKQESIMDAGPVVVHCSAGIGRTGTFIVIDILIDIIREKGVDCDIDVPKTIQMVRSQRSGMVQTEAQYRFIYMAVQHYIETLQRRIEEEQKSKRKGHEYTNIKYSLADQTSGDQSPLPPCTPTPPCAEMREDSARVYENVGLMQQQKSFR
The experiment can be described thus: Inhibition of Ptpn11 E76K mutant in bone marrow cells isolated from JMML patient assessed as inhibition of GM-CSF-induced colony forming units at 1.25 to 5 uM after 14 days by inverted microscopy. Format: cell-based. The gist of the method:
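JMML patient splenocytes, marrow or blood cells (PTPN11 E76K/+), 5×10⁴ cells/mL, with healthy apheresis controls. Plated in 0.9% methylcellulose IMDM with 30% FBS, glutamine, β-mercaptoethanol and GM-CSF 1.0 ng/mL, plus compound or DMSO. Myeloid colonies counted at 14 days, 37 °C, 5% CO2, normalized to DMSO.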

In experiment [3] the target is T1, Tyrosine-protein phosphatase non-receptor type 11 (Mus musculus). The experiment in a line: Inhibition of SHP2 in mouse Ba/F3 cells assessed as reduction in IL3-stimulated STAT5 phosphorylation pretreated for 4 hrs followed by IL3 stimulation and measured after 5 to 60 mins by Western blot analysis. Format: cell-based. An outline of the steps: as §1
The target is the same in experiment [4]. The experiment in a line: Inhibition of SHP2 in mouse Ba/F3 cells assessed as reduction in IL3-stimulated ERK phosphorylation pretreated for 4 hrs followed by IL3 stimulation and measured after 5 to 60 mins by Western blot analysis. Format: cell-based. The gist of the method:
as §1

In experiment [5] the target is T3, Tyrosine-protein phosphatase non-receptor type 11 (Homo sapiens) (UniProt Q06124).
T3 sequence (whole entry): T1 sequence (whole entry) with V450M, V550A, R590K
The experiment can be described thus: Binding affinity to His-tagged SHP2 (unknown origin) assessed as melting temperature at 10 uM measured every 50 secs by thermal shift assay (reference value: 43.5 +/- 0.95 degC).

The test system of another experiment is NCI-H661. The experiment can be described thus: Growth inhibition of human NCI-H661 cells after 48 hrs by cell proliferation-based assay. Format: functional. An outline of the steps: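 H661 (PTPN11 N58S/+) and H596 (WT PTPN11) lung cancer cells exposed to a concentration series for 48 h, DMSO as control. Cell number measured by One Solution proliferation assay. Triplicates from one of three repeated experiments.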

Experiment [6] addresses T3, Tyrosine-protein phosphatase non-receptor type 11 (Homo sapiens). The experiment in a line: Binding affinity to His-tagged SHP2 (unknown origin) assessed as melting temperature at 5 uM measured every 50 secs by thermal shift assay (reference value: 43.5 +/- 0.95 degC).
Experiment [7] has as its system T2, Tyrosine-protein phosphatase non-receptor type 11 (Homo sapiens), Q06124 [E76K]. The experiment can be described thus: Inhibition of recombinant full length human GST-tagged SHP2 E76K mutant using phospho-peptide as substrate pre-incubated for 30 mins before substrate addition and measured after 30 mins.
The target of experiment [8] is T3, Tyrosine-protein phosphatase non-receptor type 11 (Homo sapiens). The experiment can be described thus: Binding affinity to full length wild type GST-tagged SHP2 (unknown origin) luminescence spectrometry-based quenching assay. An outline of the steps:
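Intrinsic fluorescence quenching of full-length WT GST-SHP2 held at 3.0 µM in 20 mM Tris-HCl pH 7.5 while compound concentration is increased. Excitation 295 nm, emission 360–500 nm. Compound-alone fluorescence subtracted; intensities are relative. Triplicates shown from one of three repeats.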

Changes are numbered by the printed parent chain. The source made the active and inactive calls. No cut-off for these calls is given here.

As for `CCOc1cc(O)c(C(=O)/C=C/c2ccc(Cl)cc2Cl)cc1CN1CCC=C(n2c(=O)[nH]c3ccccc32)C1`, the inhibition result in experiment [1], in experiment [3], in [4] and in [7] was “Dose-dependent effect” throughout. Further, the inhibition result in experiment [2] was “Active”. Moreover, the Tm in experiment [5] stood at 47.2 °C; in [6], 46.3 °C. The “growth inhibition (GI)” value with NCI-H661 was “Dose-dependent effect”. For the same molecule, the Activity entry in [8] was “Dose-dependent effect”.
